We go through 1 compound from ChEMBL document CHEMBL4422637, “Identification of dual role of piperazine-linked phenyl cyclopropyl methanone as positive allosteric modulator of 5-HT2C and negative allosteric modulator of 5-HT2B receptors” (Eur J Med Chem, 2019).

Series [1] deals with T1, 5-hydroxytryptamine receptor 2C (Homo sapiens) (UniProt P28335).
T1 sequence (whole entry): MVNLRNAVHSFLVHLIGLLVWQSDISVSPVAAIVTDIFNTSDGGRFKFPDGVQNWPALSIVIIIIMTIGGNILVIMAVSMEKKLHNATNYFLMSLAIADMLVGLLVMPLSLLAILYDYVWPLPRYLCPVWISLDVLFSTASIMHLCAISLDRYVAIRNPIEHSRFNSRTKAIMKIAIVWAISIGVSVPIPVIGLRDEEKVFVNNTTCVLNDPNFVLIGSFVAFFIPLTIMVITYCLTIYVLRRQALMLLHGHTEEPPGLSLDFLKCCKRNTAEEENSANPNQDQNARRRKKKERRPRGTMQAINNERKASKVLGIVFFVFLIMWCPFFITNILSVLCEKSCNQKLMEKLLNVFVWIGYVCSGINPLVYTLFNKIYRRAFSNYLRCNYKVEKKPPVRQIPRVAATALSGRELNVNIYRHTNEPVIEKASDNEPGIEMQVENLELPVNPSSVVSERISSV
Kind of series: Agonist activity at 5HT2C receptor (unknown origin) expressed in HEK293 cells co-expressing NFAT-RE after 6 to 12 hrs by Bright-Glo luciferase reporter gene assay. Format: cell-based. The procedure, abridged:
(§1)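 HEK293T cells transiently co-transfected (PEI) with 0.1 µg/well receptor plasmid (5-HT2A, 5-HT2B or 5-HT2C) plus 0.1 µg/well NFAT-RE luciferase reporter, plated 50,000 cells/well 24 h before treatment. Compounds tested in triplicate from 10 µM down to 0.01 nM in HBSS/20 mM HEPES pH 7.4, incubated 6-12 h. Luminescence read within 5 min of Bright-Glo (1 mg/ml final). RLU fitted by non-linear regression; 5-HT Emax set to 100%.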
A general note: A reporter such as luciferase makes a cellular process visible.

Series [2] concerns the target T1, 5-hydroxytryptamine receptor 2C (Homo sapiens). As to the kind of experiment: Positive allosteric modulation of 5HT2C receptor (unknown origin) expressed in HEK293 cells co-expressing NFAT-RE assessed as increase in serotonin-induced reponse at 100 nM after 6 to 12 hrs by Bright-Glo luciferase reporter gene assay relative to serotonin. Format: cell-based. In a few lines: (§2)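 Transiently co-transfected HEK293T cells expressing 5-HT2A, 5-HT2B or 5-HT2C with NFAT-RE luciferase, 50,000 cells/well. Test compound added first at 10 µM, 1 µM or 100 nM, in triplicate. A 5-HT concentration-response (10 µM to 0.01 nM) followed, then 6-12 h incubation. Bright-Glo luminescence was fitted by non-linear regression, with Emax normalized to 5-HT alone (100%). n=3-4.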

Series [3] concerns Rattus norvegicus. Kind of series: Induction of anorexia in Sprague-Dawley rat assessed as suppression of food intake at 2 pmol, icv measured after 3 to 6 hrs. The class given is functional, organism-based. The procedure, abridged: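 Adult SD rats (150-200 g) on a 12 h light/dark cycle at 22 °C, cannulated in the right ventricle. Rats were fasted 4 h with free access to water, then dosed i.c.v. with 2 pmol/rat (2 µL) in aCSF vehicle; lorcaserin 2 pmol/rat served as positive control. Weighed pellets were given 10 min later, and remaining food plus spillage was weighed at 3, 6 and 24 h; n=4.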

The target in series [4] is T1, 5-hydroxytryptamine receptor 2C (Homo sapiens). As to the kind of experiment: Positive allosteric modulation of 5HT2C receptor (unknown origin) expressed in HEK293 cells co-expressing NFAT-RE assessed as increase in serotonin-induced intracellular calcium flux at 1 uM preincubated for 15 mins followed by serotonin stimulation and measured for 120 secs by Fluo-4NW dye based fluorescence assay relative to serotonin. The class given is functional, cell-based. The procedure, abridged:
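5-HT2C-transfected HEK293T cells, 50,000 cells/well, loaded with Fluo-4NW calcium dye. Compound (1 µM) preincubated 15 min. 5-HT then added at 35 µl/min and fluorescence (ex 494/em 516 nm) recorded for 120 s. Fold change was calculated against baseline from the first 5 s before ligand addition. Emax normalized to 5-HT alone.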
A general note: Calcium assays in cells follow changes in intracellular calcium, usually with a dye or a luminescent sensor.

Series [5] addresses T2, 5-hydroxytryptamine receptor 2B (Homo sapiens, UniProt P41595). As to the kind of experiment: Positive allosteric modulation of 5HT2B receptor (unknown origin) expressed in HEK293 cells co-expressing NFAT-RE assessed as increase in serotonin-induced reponse after 6 to 12 hrs by Bright-Glo luciferase reporter gene assay. The class given is cell-based. In a few lines: as §2

Series [6] has as its target T3, 5-hydroxytryptamine receptor 2C (Homo sapiens, UniProt P28335).
T3 sequence (P28335 whole entry): T1 sequence (whole entry)
As to the kind of experiment: Positive allosteric modulation of 5HT2C receptor (unknown origin) expressed in HEK293 cells co-expressing NFAT-RE assessed as increase in serotonin-induced reponse after 6 to 12 hrs by Bright-Glo luciferase reporter gene assay. The class given is cell-based. In a few lines:
as §2

Series [7] has as its target T4, 5-hydroxytryptamine receptor 2A (Homo sapiens, UniProt P28223). Kind of series: Positive allosteric modulation of 5HT2A receptor (unknown origin) expressed in HEK293 cells co-expressing NFAT-RE assessed as increase in serotonin-induced reponse after 6 to 12 hrs by Bright-Glo luciferase reporter gene assay. Format: cell-based. The procedure, abridged: as §2
For series [8], the target named is 5HT2B receptor (Homo sapiens, UniProt P41595). As to the kind of experiment: Positive allosteric modulation of 5HT2B receptor (unknown origin) expressed in HEK293 cells co-expressing NFAT-RE assessed as increase in serotonin-induced reponse at 1 uM after 6 to 12 hrs by Bright-Glo luciferase reporter gene assay relative to serotonin. Format: cell-based. The following applies: HEK293 cells expressing 5HT2B receptor and NFAT-RE reporter. The procedure, abridged: as §2

The target of series [9] is T1, 5-hydroxytryptamine receptor 2C (Homo sapiens). As to the kind of experiment: Agonist activity at 5HT2C receptor (unknown origin) expressed in HEK293 cells co-expressing NFAT-RE at 10 uM after 6 to 12 hrs by Bright-Glo luciferase reporter gene assay relative to control. Format: cell-based. In a few lines:
(§3)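 Primary screen at 5-HT2C in transiently co-transfected HEK293T (receptor plus NFAT-RE luciferase plasmids, 50,000 cells/well). Compounds tested in triplicate at a final 10 µM in HEPES-buffered HBSS pH 7.4 and incubated 6-12 h. Luminescence read within 5 min of Bright-Glo (1 mg/ml final). Signal normalized to the 5-HT maximal response.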

For series [10] the target is unchanged. As to the kind of experiment: Agonist activity at 5HT2C receptor (unknown origin) expressed in HEK293 cells co-expressing NFAT-RE at 10 uM after 6 to 12 hrs by Bright-Glo luciferase reporter gene assay. The class given is cell-based. In a few lines: as §3
In series [11] the target is T2, 5-hydroxytryptamine receptor 2B. As to the kind of experiment: Negative allosteric modulation of 5HT2B receptor (unknown origin) expressed in HEK293 cells co-expressing NFAT-RE assessed as reduction in serotonin-induced reponse after 6 to 12 hrs by Bright-Glo luciferase reporter gene assay. Format: cell-based. In a few lines:
as §2

For series [12] the target is unchanged. As to the kind of experiment: Agonist activity at 5HT2B receptor (unknown origin) expressed in HEK293 cells co-expressing NFAT-RE after 6 to 12 hrs by Bright-Glo luciferase reporter gene assay. Format: cell-based. In a few lines:
as §1

For series [13], the system named is Rattus norvegicus. As to the kind of experiment: Induction of anorexia in Sprague-Dawley rat assessed as suppression of food intake at 2 pmol, icv measured after 24 hrs. The class given is functional, organism-based. In a few lines: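 Adult SD rats (150-200 g) on a 12 h light/dark cycle at 22 °C, with a cannula in the right ventricle (AP -0.9, ML -1.5, DV -3.5). Rats were food-deprived for 4 h with water available. Compound given i.c.v. at 2 pmol/rat in 2 µL, vehicle aCSF; lorcaserin 2 pmol as positive control. Weighed pellets were supplied 10 min later. Remaining food including spillage was weighed at 3, 6 and 24 h; n=4.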

In series [14] the target is T1, 5-hydroxytryptamine receptor 2C (Homo sapiens). As to the kind of experiment: Positive allosteric modulation of 5HT2C receptor (unknown origin) expressed in HEK293 cells co-expressing NFAT-RE assessed as increase in serotonin-induced reponse at 1 uM after 6 to 12 hrs by Bright-Glo luciferase reporter gene assay relative to serotonin. Format: cell-based. The procedure, abridged: as §2

Series [15] deals with 5HT2A receptor (Homo sapiens, UniProt P28223). As to the kind of experiment: Positive allosteric modulation of 5HT2A receptor (unknown origin) expressed in HEK293 cells co-expressing NFAT-RE assessed as increase in serotonin-induced reponse at 1 uM after 6 to 12 hrs by Bright-Glo luciferase reporter gene assay relative to serotonin. Format: cell-based. Particulars: HEK293 cells expressing 5HT2A receptor and NFAT-RE reporter. The procedure, abridged: as §2

For series [16], the target named is T1, 5-hydroxytryptamine receptor 2C (Homo sapiens). Kind of series: Positive allosteric modulation of 5HT2C receptor (unknown origin) expressed in HEK293 cells co-expressing NFAT-RE assessed as increase in serotonin-induced reponse at 10 uM after 6 to 12 hrs by Bright-Glo luciferase reporter gene assay relative to serotonin. Format: cell-based. In a few lines:
as §2

In series [17] the target is T4, 5-hydroxytryptamine receptor 2A. As to the kind of experiment: Agonist activity at 5HT2A receptor (unknown origin) expressed in HEK293 cells co-expressing NFAT-RE after 6 to 12 hrs by Bright-Glo luciferase reporter gene assay. Format: cell-based. The procedure, abridged: as §1

The structures appear in SMILES notation. Calls of active or inactive are those of the source. The rule behind the calls is not given here.

T2 sequence (P41595 whole entry): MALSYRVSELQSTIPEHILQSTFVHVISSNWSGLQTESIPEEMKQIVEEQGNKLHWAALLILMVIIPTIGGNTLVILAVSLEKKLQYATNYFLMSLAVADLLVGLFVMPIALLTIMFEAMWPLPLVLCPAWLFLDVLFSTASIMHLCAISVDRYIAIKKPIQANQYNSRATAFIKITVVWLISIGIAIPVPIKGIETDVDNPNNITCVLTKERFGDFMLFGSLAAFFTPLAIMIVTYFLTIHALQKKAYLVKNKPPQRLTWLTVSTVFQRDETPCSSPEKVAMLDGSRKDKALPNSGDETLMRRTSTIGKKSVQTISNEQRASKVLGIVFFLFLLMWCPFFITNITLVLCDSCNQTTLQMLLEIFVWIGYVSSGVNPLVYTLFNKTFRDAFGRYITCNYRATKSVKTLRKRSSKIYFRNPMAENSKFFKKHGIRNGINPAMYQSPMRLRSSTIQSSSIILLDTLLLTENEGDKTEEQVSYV
T4 sequence (P28223 whole entry): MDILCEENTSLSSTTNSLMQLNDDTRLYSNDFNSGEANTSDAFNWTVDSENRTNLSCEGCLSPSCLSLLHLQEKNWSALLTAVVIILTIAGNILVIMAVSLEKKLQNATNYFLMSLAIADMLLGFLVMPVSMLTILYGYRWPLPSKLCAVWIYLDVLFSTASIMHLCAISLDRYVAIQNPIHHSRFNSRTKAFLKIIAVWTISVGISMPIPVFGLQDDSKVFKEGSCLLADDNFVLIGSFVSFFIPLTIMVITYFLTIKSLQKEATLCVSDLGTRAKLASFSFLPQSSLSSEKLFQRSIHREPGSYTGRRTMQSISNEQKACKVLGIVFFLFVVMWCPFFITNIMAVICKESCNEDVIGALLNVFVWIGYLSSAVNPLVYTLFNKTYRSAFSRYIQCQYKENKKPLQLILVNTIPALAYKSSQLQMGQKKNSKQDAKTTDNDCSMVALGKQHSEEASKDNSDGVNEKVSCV
5HT2B receptor, sequence (P41595 whole entry): as the sequence (P41595 whole entry) above
5HT2A receptor, sequence (P28223 whole entry): as the sequence (P28223 whole entry) above

As a reminder, the Emax is the greatest response seen or fitted, relative to the assay's reference. By EC50 is commonly meant the midpoint of the concentration-response curve. As for `O=C(c1ccc(N2CCN(Cc3ccccc3)CC2)cc1)C1CC1`, the result in [1], in series [10] and in [13] was inactive. The outcome in series [2] and in [3] was Active. Further, the Emax in series [4] is 124%; in series [14], 139 to 146%; in [16] it was 149%. The EC50 in [5] is 11.7 nM; in series [6] it was 5.01 nM; in series [7] it was 38 nM. In addition, the Emax at 1 µM in [8] worked out at 118%; in [15], 99%. In [9], this compound gave a fold change (FC) of 2. The Activity result was “Dose-dependent effect” in series [11], “Not Active” in series [12] and “Not Active” in series [17].
